Compound activity from PubChem BioAssay.
Runt-CBFb FRET: inhibitors of human RUNX1 Runt domain binding to CBFb; Q01196+Q13951; Cerulean-Runt/Venus-CBFb FRET ratio 530/480, 1 h; inhibition, % at 20 µM; actives 0.46% (n = 220,000); AID 1496;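 active = inhibition over about 50% at 20 µM in the single-dose screen, limit read from the data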;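 also: 0% = DMSO wells and 100% = excess unlabeled CBFb competitor control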
Target sequence (Q01196 whole entry, looked up, the tested form may be a part): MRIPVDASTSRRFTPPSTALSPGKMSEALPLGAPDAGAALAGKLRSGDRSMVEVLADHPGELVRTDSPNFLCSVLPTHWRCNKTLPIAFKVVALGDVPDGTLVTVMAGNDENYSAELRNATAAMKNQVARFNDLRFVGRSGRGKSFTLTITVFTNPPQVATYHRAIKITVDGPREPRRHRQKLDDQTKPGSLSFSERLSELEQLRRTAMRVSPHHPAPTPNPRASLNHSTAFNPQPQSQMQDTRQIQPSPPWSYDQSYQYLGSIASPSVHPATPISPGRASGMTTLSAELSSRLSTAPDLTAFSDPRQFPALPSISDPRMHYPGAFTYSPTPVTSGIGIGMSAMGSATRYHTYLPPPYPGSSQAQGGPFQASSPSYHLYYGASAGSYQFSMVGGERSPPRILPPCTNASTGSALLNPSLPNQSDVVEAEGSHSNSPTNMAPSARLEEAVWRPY
Target sequence (Q13951 whole entry, looked up, the tested form may be a part): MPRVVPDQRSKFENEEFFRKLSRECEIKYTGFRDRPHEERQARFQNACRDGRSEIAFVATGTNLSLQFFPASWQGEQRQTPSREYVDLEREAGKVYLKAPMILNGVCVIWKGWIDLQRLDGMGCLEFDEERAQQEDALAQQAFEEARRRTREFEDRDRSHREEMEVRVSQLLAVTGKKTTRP
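Measured by: fluorescence energy transfer, 422 nm excitation, 530/480 nm emission; test system: Cerulean-tagged RUNX1 Runt domain (FRET donor) fusion protein; buffer or medium: Tris pH 7.5 buffer with BSA; compound: one dose, 20 µM compound, 1% DMSO; times: two 1 h room-temperature incubations shielded from light; benchmarks: unlabeled CBFb 5 µM, positive control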
VIM-2 inh: inhibitors of Pseudomonas aeruginosa VIM-2 metallo-beta-lactamase; purified VIM-2, nitrocefin hydrolysis, epi-absorbance fluorescence; inhibition, % at 5.6 µM; actives 0.89% (n = 290,000); AID 1527;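 active = inhibition above the mean of all tested compounds plus 3 SD, cutoff set per screening run, cut at about 7.5% in these data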;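 also: red hydrolysis product quenches plate fluorescence so inhibitors raise well fluorescence; 0% = enzyme with DMSO and 100% = DMSO without enzyme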
Runt-SMMHC FRET: Runt domain-CBFb-SMMHC interaction inhibition; Q01196+Q13951; Cerulean-Runt/Venus-CBFb-SMMHC FRET ratio 530/480, 1 h; inhibition, % at 20 µM; actives 0.74% (n = 220,000); AID 1434;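 active = mean inhibition across duplicate retests at 20 µM reaching about 50%, limit read from the data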;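 also: 0% = DMSO wells and 100% = wells with excess untagged CBFb-SMMHC; inhibitors lower the FRET ratio by blocking Runt binding to CBFb-SMMHC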
RanGTP-Impb inh: inhibitors of RanGTP-importin-beta interaction, primary screen, biochemical, FRET, CFP-Ran, YFP-importin-beta, homogeneous; cell-free CFP-Ran/YFP-importin-beta FRET ratio; inhibition, % (test concentration not listed); actives 1.1% (n = 300,000); AID 2216;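 active = more than half of the replicate wells show a fall in the fluorescence ratio signal beyond about 16%, limit read from the data, passing the limit was not always enough; inconclusive = exactly half of the replicate wells pass the set limit; inactive = fewer than half of replicates pass the limit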;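 also: 0% = DMSO wells and 100% = Ran loaded with GDP instead of GTP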
IMP-1 inh-1: inhibitors of Pseudomonas aeruginosa IMP-1 metallo-beta-lactamase | actives 0.45% (n = 290,000) | AID 1556 | purified IMP-1, nitrocefin hydrolysis, epi-absorbance fluorescence | inhibition, % at 5.6 µM;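 active = inhibition above the mean plus 3 SD of all compounds in the same screening run, cut at about 4.5% in these data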;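 also: 0% = IMP-1 with DMSO and 100% = DMSO wells lacking enzyme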
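System: purified recombinant IMP-1 beta-lactamase. Medium: Zinc- and detergent-supplemented HEPES buffer, pH 7.1. Compound: one 5.6 µM dose […]. Schedule: 15 min preincubation plus 25 min reaction at 25 °C. Technique: Epi-absorbance fluorescence, 480 nm excitation, 530 nm emission.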
IMP-1 inh-2: blocks IMP-1 metallo-beta-lactamase in VIM-2 selectivity screen; shares compounds with VIM-2 inh; purified IMP-1, nitrocefin hydrolysis, epi-absorbance fluorescence; inhibition, % at 5.6 µM; 1,300 tested, under 10 active; call rule not given here;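 also: 0% = enzyme with vehicle and 100% = vehicle without enzyme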
VIM-2 FRET ctr: VIM-2 FRET inhibition, artifact counter-screen; shares compounds with VIM-2 inh; purified VIM-2, CCF2 FRET substrate hydrolysis; inhibition, % at 5.6 µM; actives 23% (n = 1,300); AID 1857;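 active = inhibition above the mean of all tested compounds plus 3 SD, cut at about 19% in these data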;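 also: 0% = VIM-2 plus DMSO and 100% = no enzyme wells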
TEM-1 counter: selectivity counter-screen for VIM-2 inhibitors: E. coli TEM-1 inhibitors | Purified TEM-1, nitrocefin hydrolysis, epi-absorbance fluorescence | inhibition, % at 5.6 µM | AID 1866 | actives 3% (n = 1,300) | shares compounds with VIM-2 inh;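 active = inhibition above that campaign's mean inhibition plus 3 SD, cut at about 0.46% in these data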;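 also: 0% = TEM-1 with DMSO and 100% = TEM-1 with 100 µM potassium clavulanate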
VIM-2 inh conf: confirmation of P. aeruginosa VIM-2 metallo-beta-lactamase inhibitors; inhibition, % at 5.6 µM; purified VIM-2, nitrocefin hydrolysis, epi-absorbance; shares compounds with VIM-2 inh; actives 96% (n = 1,300);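 active = inhibition of the VIM-2 beta-lactamase enzyme above about 11% from the earlier first-round screen, limit read from the data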;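 also: 0% = VIM-2 with DMSO and 100% = buffer wells without enzyme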
Active calls of the source: *; ? = inconclusive; . = not tested or not shown. Only some compounds are listed: those with a hit (about 2.6% of all), similar ones and a draw of the others.

SMILES	Runt-CBFb FRET	VIM-2 inh	Runt-SMMHC FRET	RanGTP-Impb inh	IMP-1 inh-1	IMP-1 inh-2	VIM-2 FRET ctr	TEM-1 counter	VIM-2 inh conf
Cc1c(C)c2ccc(OCC(=O)N3CCC[C@@H]3C(=O)O)c(C)c2oc1=O	.	41.1*	.	1.4	-4.0	-3.2	63.7*	-10.6	48.5*
COc1ccc(NC(=O)CS(=O)CC(=O)Nc2ccc(-n3cnnn3)c(C)c2)cc1 (stereo not given)	.	-3.3	.	-3.7	-2.7	.	.	.	.
Fc1ccc2[nH]c3c(NCc4ccccc4)ncnc3c2c1	.	-5.8	.	-2.1	-1.8	.	.	.	.
O=C(Nc1ccccc1F)c1ccc(C(=O)c2ccccc2)cc1	.	-3.6	.	0.6	-2.6	.	.	.	.
CC(=O)Nc1ccc(Nc2cc(N(C)C)c3nonc3c2[N+](=O)[O-])cc1	.	29.5*	.	2.4	-2.8	-3.2	-3.2	-5.8	36.2*
O=[N+]([O-])c1cc(CN2CCCC2)c2cccnc2c1O	-1.1	38.3*	-6.5	.	-4.9	-2.9	3.2	-6.1	44.5*
CN1CCN(c2nnc(-c3ccc(F)cc3)c3ccccc23)CC1	.	31.5*	.	-3.8	-1.3	-1.2	5.5	-3.4	42.5*
Cc1cc([N+](=O)[O-])nn1CC(=O)NCc1ccc(Cl)cc1	.	-2.1	.	0.0	-2.8	.	.	.	.
COc1ccc(/C=C/C(=O)NC2CCCCCCC2)cc1S(=O)(=O)N1CCOCC1	3.2	-0.8	0.0	-2.3	-3.5	.	.	.	.
COc1ccc(C2CC(c3ccccc3OC(=O)/C=C/c3ccccc3)=NN2C(C)=O)cc1 (stereo not given)	-0.2	-2.9	1.0	1.2	0.3	.	.	.	.
O=C(NCc1nnc2c3ccccc3c(-c3ccccc3)nn12)c1ccc(Cl)cc1	-10.2	-0.4	-2.8	8.8	-3.6	.	.	.	.
CCN1CCN(C(=O)C2CC(=O)N(c3ccc(Cl)cc3)C2)CC1 (stereo not given)	.	0.6	.	-1.3	-2.6	.	.	.	.
Cc1cc(OCC(=O)Nc2ccc(CN3CCOCC3)cc2)c2c(C)c(C)c(=O)oc2c1	.	32.9*	.	-0.6	-1.3	-4.3	-0.9	-8.4	40.3*
O=C(COc1cc2oc(=O)c3c(c2cc1Cl)CCC3)Nc1cccnc1	.	-0.6	.	-5.2	-3.9	.	.	.	.
Cc1cccn2c(=O)c3cc(C(=O)NCCCOC(C)C)sc3nc12	.	18.1*	.	-1.1	-4.9	-1.1	-2.2	-0.5	26.4*
O=C1c2ccccc2C(=O)c2c1ccc(C(=O)N1CCCCC1)c2NCCO	-1.8	-1.2	5.4	-1.5	-2.8	.	.	.	.
O=C(CNCc1ccccn1)N1CCc2ccccc2C1	1.0	29.8*	-3.3	1.6	-0.7	-2.7	-8.8	-4.8	49.7*
CCc1nnc(NC(=O)c2ccc(COc3ccccc3C)o2)s1	.	-0.4	.	0.4	-2.2	.	.	.	.
COc1cccc(-c2cc(C(F)(F)F)nc(-n3cc(C)cn3)n2)c1	-3.5	4.5	-5.4	-0.3	-3.1	.	.	.	.
CCCc1cc(=O)oc2c3c(cc(OCC(=O)N4CCC[C@H]4C(=O)O)c12)OC(C)(C)CC3	.	45.4*	.	2.4	0.1	-3.0	70.7*	-5.4	50.3*
Oc1c(Cl)cc(CN2CCCCC2)c2cccnc12	.	14.6*	.	7.9	-2.3	-3.6	3.9	-5.9	17.3*
CCOC(=O)CSc1cc(C)c(C#N)c2nc3ccccc3n12	34.1	-0.6	58.7	-2.4	-1.4	.	.	.	.
Cc1ccc2[nH]c(C)c(/C=C/c3cc[n+](C)cc3)c2c1	.	16.3*	.	-128.1	4.1	1.4	2.3	-0.3	26.2*
C/C(=N\NC(=O)c1nnn(-c2nonc2N)c1CN1CCc2ccccc21)c1ccccc1O	.	-4.1	.	?	-1.6	.	.	.	.
Cc1cc(OCC(=O)NC2CC(C)(C)NC(C)(C)C2)c2c(C)c(C)c(=O)oc2c1	.	13.5*	.	2.0	0.9	-3.9	2.1	-6.8	17.6*
SMILES	Runt-CBFb FRET	VIM-2 inh	Runt-SMMHC FRET	RanGTP-Impb inh	IMP-1 inh-1	IMP-1 inh-2	VIM-2 FRET ctr	TEM-1 counter	VIM-2 inh conf
Cn1cc(Cl)c(-c2n[nH]c(=S)n2-c2ccccc2)n1	8.9	14.0*	0.6	0.2	-3.1	-3.6	41.5*	-6.6	25.3*
CN1C(=O)/C(=C\C=C2/CCCN2C)N(C)C1=S	-14.2	-3.9	-31.1	?	-1.9	.	.	.	.
CCn1c(-c2nn(C)cc2Cl)n[nH]c1=S	7.0	1.8	1.3	-4.1	-4.0	.	.	.	.
CCCn1c(C)nc2c(c1=O)c1nc3ccccc3nc1n2CCc1ccccc1	.	-2.2	.	.	-6.0	.	.	.	.
CCOc1ccc(NS(=O)(=O)c2ccc3c(c2)CCN3C(=O)C2CCC2)cc1	-1.2	-4.3	2.2	4.6	-2.5	.	.	.	.
COC(=O)C(C)Oc1cc(C)ccc1COc1ccc(-n2nc(C)n(C(F)F)c2=O)cc1 (stereo not given)	.	.	.	5.9	.	.	.	.	.
CN(C)Cc1c(O)ccc2c(-c3ccccc3)cc(=O)oc12	-16.7	-1.3	-48.9	4.2	-3.0	.	.	.	.
CCC(C)(C)N(C(=O)CCC(=O)Nc1cc(C)on1)C(C(=O)NC(C)(C)C)c1ccc(OC)cc1 (stereo not given)	.	0.0	.	-2.4	-1.4	.	.	.	.
COc1ccc2c(c1)c1ncn(CCN3CCNCC3)c(=O)c1n2C	2.2	14.1*	-0.2	-2.7	-1.0	-0.8	0.4	-7.8	31.3*
COc1ccccc1C(=O)NC(C)c1ccc(-n2ccnc2)cc1 (stereo not given)	.	0.5	.	-1.9	-5.7	.	.	.	.
CN1CCN(C(=O)CCn2c(=O)c3cccn3c3cccnc32)CC1	.	13.6*	.	1.1	-1.2	-4.3	-2.0	-5.8	26.0*
O=C(O)c1ncsc1-c1ccccc1	10.8	13.4*	-2.3	-3.0	-2.6	-2.3	23.9*	-0.8	16.1*
COC(=O)CSc1nc(N)c(C#N)c(-c2ccc(O)cc2)c1C#N	-0.7	18.4*	1.3	-2.6	-1.4	-2.6	-0.2	-7.4	35.8*
Cc1ccc(-c2nn3c(C)nnc3c3ccccc23)cc1S(=O)(=O)NCCN1CCOCC1	.	42.2*	-5.9	-1.4	-3.2	-3.1	3.0	-2.5	57.9*
CCOC(=O)N/N=C/c1ccc(N(CC)CC)cc1O	2.1	-2.9	1.2	3.5	-3.2	.	.	.	.
CCCc1cc(=O)oc2c(C)c(OCC(=O)NC3CCN(Cc4ccccc4)CC3)ccc12	.	16.0*	.	1.3	-3.3	-2.6	-6.4	-7.2	27.4*
CC1(C)CC(NC(=O)COc2cc3oc(=O)c4c(c3cc2Cl)CCC4)CC(C)(C)N1	.	33.9*	.	-2.5	0.2	-1.8	0.9	-6.6	41.2*
CCc1cc(=O)oc2c(C)c(OCC(=O)NCCCN3CCOCC3)ccc12	.	7.2	.	1.6	-3.6	.	.	.	.
